# Assays:
# [1] = test system: Staphylococcus aureus; experiment: Antimicrobial activity against Staphylococcus aureus ATCC 25923 by twofold broth dilution method; assay type: functional
# Outline: (§1)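 Two-fold broth dilution in 96-well micro-test plates, following NCCLS recommendations. Enoxacin and Chloromycin served as positive controls for bacteria, and Fluconazole for fungi. The read-out is the MIC in µg/mL.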
# [2] = test system: Staphylococcus aureus; experiment: Antimicrobial activity against methicillin-resistant Staphylococcus aureus N 315 by twofold broth dilution method; assay type: functional
# Outline: (§2)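 Antibacterial MIC, determined by two-fold serial broth dilution following the NCCLS-recommended method. Clinical antimicrobial drugs were run alongside as positive controls.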
# [3] = test system: Bacillus subtilis; experiment: Antimicrobial activity against Bacillus subtilis ATCC 6633 by twofold broth dilution method; assay type: functional; outline: as §1
# [4] = test system: Micrococcus luteus; experiment: Antimicrobial activity against Micrococcus luteus ATCC 4698 by twofold broth dilution method; assay type: functional; outline: as §1
# [5] = test system: Escherichia coli; experiment: Antimicrobial activity against Escherichia coli ATCC 25922 by twofold broth dilution method; assay type: functional; outline: as §1
# [6] = test system: Proteus vulgaris; experiment: Antimicrobial activity against Proteus vulgaris ATCC 6896 by twofold broth dilution method; assay type: functional; outline: as §1
# [7] = test system: Salmonella typhi; experiment: Antimicrobial activity against Salmonella typhi ATCC 9484 by twofold broth dilution method; assay type: functional, Salmonella enterica subsp. enterica serovar Typhi; conditions: Salmonella enterica; outline: as §2
# [8] = test system: Shigella dysenteriae; experiment: Antimicrobial activity against Shigella dysenteriae ATCC 49550 by twofold broth dilution method; assay type: functional; outline: as §2
# [9] = test system: Candida albicans; experiment: Antifungal activity against Candida albicans ATCC 76615 by twofold broth dilution method; assay type: functional; outline: as §1
# [10] = test system: Saccharomyces cerevisiae; experiment: Antifungal activity against Saccharomyces cerevisiae ATCC 9763 by twofold broth dilution method; assay type: functional; outline: as §1
# [11] = test system: Aspergillus fumigatus; experiment: Antifungal activity against Aspergillus fumigatus ATCC 96918 by twofold broth dilution method; assay type: functional; outline: as §1
SMILES,MIC [1] [µg/mL],MIC [2] [µg/mL],MIC [3] [µg/mL],MIC [4] [µg/mL],MIC [5] [µg/mL],MIC [6] [µg/mL],MIC [7] [µg/mL],MIC [8] [µg/mL],MIC [9] [µg/mL],MIC [10] [µg/mL],MIC [11] [µg/mL]
Cc1cc(=O)oc2cc(OCCCCCn3cncn3)cc(OCCCCCn3cncn3)c12,2,8,4,4,8,4,4,4,2,4,32
Cc1cc(=O)oc2cc(OCc3ccc(Cn4cncn4)cc3)cc(OCc3ccc(Cn4cncn4)cc3)c12,32,64,64,64,64,32,32,64,32,32,64
Cc1cc(=O)oc2cc(OCCCCOc3ccc4c(C)cc(=O)oc4c3)ccc12,128,512,128,128,256,256,256,512,512,256,512
Cc1cc(=O)oc2cc(OCc3ccc(Cn4cncn4)cc3)ccc12,32,64,32,32,64,64,64,64,32,64,64
O=C(N[C@H](CO)[C@H](O)c1ccc([N+](=O)[O-])cc1)C(Cl)Cl [CHLORAMPHENICOL],4,16,8,≤ 4,8,8,4,4,–,–,–
Cc1cc(=O)oc2cc(OCCCCCBr)ccc12,128,256,128,256,512,512,512,256,128,512,256
Cc1cc(=O)oc2cc(OCCCCn3cncn3)ccc12.Cl,2,8,2,2,4,8,16,16,2,4,8
Cc1cc(=O)oc2cc(OCc3ccc(Cn4cncn4)cc3)ccc12.Cl,8,16,8,8,16,16,16,16,8,16,16
Cc1cc(=O)oc2cc(OCCCCCCBr)ccc12,64,256,128,64,512,256,256,512,256,256,512
Cc1cc(=O)oc2cc(OCCCCCCn3cncn3)ccc12,8,16,8,8,32,32,32,32,16,32,32
Cc1cc(=O)oc2cc(OCc3ccc(CBr)cc3)cc(OCc3ccc(CBr)cc3)c12,256,512,128,256,512,512,256,512,256,256,256
Cc1cc(=O)oc2cc(OCc3ccc(Cn4cncn4)cc3)cc(OCc3ccc(Cn4cncn4)cc3)c12.Cl,8,16,16,16,8,16,16,16,8,16,16
CCn1cc(C(=O)O)c(=O)c2cc(F)c(N3CCNCC3)nc21 [ENOXACIN],1,4,1,≤ 1,1,1,2,1,–,–,–
"Cc1cc(=O)oc2cc(O)cc(O)c12 [5,7-DIHYDROXY-4-METHYLCOUMARIN]",32,64,64,64,128,128,256,256,64,256,256
Cc1cc(=O)oc2cc(O)ccc12 [HYMECROMONE],32,64,32,32,128,256,128,512,64,128,128

# Source: ChEMBL document CHEMBL1667774, “Synthesis and evaluation of a class of new coumarin triazole derivatives as potential antimicrobial agents” (2011)
